From ChEMBL document CHEMBL1955763, “Antimicrobial activity of sulfonamides containing 5-chloro-2-hydroxybenzaldehyde and 5-chloro-2-hydroxybenzoic acid scaffold” (Eur J Med Chem, 2012)
Values after ≈ are worked out from the molar mass of the structure shown.

Legend:
Format in all cases: functional
Trichosporon asahii = test: Antifungal activity against Trichosporon asahii 1188 after 24 hrs by broth microdilution method; conditions: Trichosporon asahii, 1188, 24 h
Procedure, shortened: (§1)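 Microdilution broth per CLSI M27-A3 (yeasts) or M38-A2 (moulds) in RPMI 1640 with glutamine, buffered to pH 7.0 with 0.165 mol MOPS. Compounds were in DMSO. Final inoculum was 5 × 10³ ± 0.2 CFU/mL. Other conditions matched the antibacterial assay, with MIC as IC₉₀ read visually and at 540 nm. Determined twice, in duplicate.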

Aspergillus fumigatus = test: Antifungal activity against Aspergillus fumigatus 231 after 24 hrs by broth microdilution method; conditions: Aspergillus fumigatus, 231, 24 h; procedure, shortened: as §1
Lichtheimia corymbifera = test: Antifungal activity against Absidia corymbifera 272 after 24 hrs by broth microdilution method; conditions: Lichtheimia corymbifera, 272, 24 h; procedure, shortened: as §1
[1] = tested on: Trichophyton mentagrophytes; test: Antifungal activity against Trichophyton mentagrophytes 445 after 24 hrs by broth microdilution method; conditions: Trichophyton mentagrophytes, 445, 24 h
[2] = tested on: Mycobacterium tuberculosis; test: Antimycobacterial activity against Mycobacterium tuberculosis H37Rv 331/88 after 14 days; conditions: H37Rv 331/88, 336 h
[3] = tested on: Mycobacterium tuberculosis; test: Antimycobacterial activity against Mycobacterium tuberculosis H37Rv 331/88 after 21 days; conditions: H37Rv 331/88, 504 h
Procedure, shortened: (§2)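 Micromethod in Sula semisynthetic medium, with compounds added as DMSO solutions over a two-fold series from 1000 down to 1. Inoculum for M. avium 330/88 was a 10⁻⁵ dilution. Plates were incubated at 37 °C and MIC was read after 14 and 21 days.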

Mycobacterium avium [4] = test: Antimycobacterial activity against isoniazid-, rifampicin-, ofloxacin-, ethambutol-resistant Mycobacterium avium 330/88 after 14 days; conditions: 330/88, 336 h; procedure, shortened: as §2
Mycobacterium avium [5] = test: Antimycobacterial activity against isoniazid-, rifampicin-, ofloxacin-, ethambutol-resistant Mycobacterium avium 330/88 after 21 days; conditions: 330/88, 504 h; procedure, shortened: as §2
Mycobacterium kansasii [6] = test: Antimycobacterial activity against Mycobacterium kansasii 235/80 after 7 days; conditions: 235/80, 168 h
Procedure, shortened: (§3)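 Micromethod MIC in Sula semisynthetic medium, with compounds added as DMSO solutions at […]. Incubation at 37 °C. Inocula: M. kansasii 235/80 at dilution 10⁻⁴, clinical isolate 6509/96 at 10⁻⁵.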

Mycobacterium kansasii [7] = test: Antimycobacterial activity against Mycobacterium kansasii 235/80 after 14 days; conditions: 235/80, 336 h; procedure, shortened: as §3
Mycobacterium kansasii [8] = test: Antimycobacterial activity against Mycobacterium kansasii 235/80 after 21 days; conditions: 235/80, 504 h; procedure, shortened: as §3
Mycobacterium kansasii [9] = test: Antimycobacterial activity against Mycobacterium kansasii 6509/96 after 7 days; conditions: 6509/96, 168 h; procedure, shortened: as §3
Mycobacterium kansasii [10] = test: Antimycobacterial activity against Mycobacterium kansasii 6509/96 after 14 days; conditions: 6509/96, 336 h; procedure, shortened: as §3
Mycobacterium kansasii [11] = test: Antimycobacterial activity against Mycobacterium kansasii 6509/96 after 21 days; conditions: 6509/96, 504 h; procedure, shortened: as §3
Staphylococcus aureus [12] = test: Antibacterial activity against Staphylococcus aureus CCM 4516/08 after 24 hrs by broth microdilution method; conditions: CCM 4516/08, 24 h
Procedure, shortened: (§4)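 Microdilution broth method modified from M07-A07, in Mueller-Hinton broth at pH 7.4 (±0.2). Compounds were dissolved in DMSO. Inoculum was made in sterile water to 0.5 McFarland (1.5 × 10⁸ CFU/mL). MIC was taken as IC₉₀, meaning ≥90% growth reduction versus the drug-free control. Growth was read visually and by absorbance at 540 nm.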

Staphylococcus aureus [13] = test: Antibacterial activity against Staphylococcus aureus CCM 4516/08 after 48 hrs by broth microdilution method; conditions: CCM 4516/08, 48 h
Procedure, shortened: (§5)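 Broth microdilution modified from standard M07-A07 in Mueller-Hinton broth at pH 7.4 (±0.2). Compounds were dissolved in DMSO. Inoculum in sterile water was adjusted to 0.5 McFarland (1.5 × 10⁸ CFU/mL). MIC was taken as IC₉₀, i.e. ≥90% growth reduction versus control, read visually and spectrophotometrically at 540 nm.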

Staphylococcus aureus [14] = test: Antibacterial activity against methicillin-resistant Staphylococcus aureus H 5996/08 after 24 hrs by broth microdilution method; conditions: H 5996/08, 24 h; procedure, shortened: as §4
Staphylococcus aureus [15] = test: Antibacterial activity against methicillin-resistant Staphylococcus aureus H 5996/08 after 48 hrs by broth microdilution method; conditions: H 5996/08, 48 h; procedure, shortened: as §4
[16] = tested on: Staphylococcus epidermidis; test: Antibacterial activity against methicillin-resistant Staphylococcus epidermidis H 6966/08 after 24 hrs by broth microdilution method; conditions: H 6966/08, 24 h; procedure, shortened: as §4
[17] = tested on: Staphylococcus epidermidis; test: Antibacterial activity against methicillin-resistant Staphylococcus epidermidis H 6966/08 after 48 hrs by broth microdilution method; conditions: H 6966/08, 48 h; procedure, shortened: as §4
Escherichia coli = test: Antibacterial activity against Escherichia coli CCM 4517 after 24 hrs by broth microdilution method; conditions: CCM 4517, 24 h; procedure, shortened: as §5
Candida albicans = test: Antifungal activity against Candida albicans ATCC 44857 after 24 hrs by broth microdilution method; conditions: ATCC 44857, 24 h; procedure, shortened: as §1
Candida tropicalis = test: Antifungal activity against Candida tropicalis 156 after 24 hrs by broth microdilution method; conditions: Candida tropicalis, 156, 24 h; procedure, shortened: as §1
Nakaseomyces glabratus = test: Antifungal activity against Candida glabrata 20/I after 24 hrs by broth microdilution method; procedure, shortened: as §1
Pichia kudriavzevii = test: Antifungal activity against Candida krusei E58 after 24 hrs by broth microdilution method; conditions: E58, 24 h; procedure, shortened: as §1
Klebsiella pneumoniae [18] = test: Antibacterial activity against Klebsiella pneumoniae D 11750/08 after 24 hrs by broth microdilution method; conditions: D 11750/08, 24 h; procedure, shortened: as §5
Klebsiella pneumoniae [19] = test: Antibacterial activity against ESBL-positive Klebsiella pneumoniae J 14368/08 after 24 hrs by broth microdilution method; conditions: J 14368/08, 24 h; procedure, shortened: as §5
Pseudomonas aeruginosa = test: Antibacterial activity against Pseudomonas aeruginosa CCM 1961 after 24 hrs by broth microdilution method; conditions: CCM 1961, 24 h; procedure, shortened: as §5

Cc1cc(C)nc(NS(=O)(=O)c2ccc(/N=C/c3cc(Cl)ccc3O)cc2)n1
MIC (Trichosporon asahii): > 125 µM
MIC (Aspergillus fumigatus): > 125 µM
MIC (Lichtheimia corymbifera): > 125 µM
MIC [1]: > 125 µM
MIC [2]: 250 µM (≈ 104 µg/mL)
MIC [3]: 500 µM (≈ 208 µg/mL)
MIC (Mycobacterium avium [4]): 62.5 µM (≈ 26.1 µg/mL)
MIC (Mycobacterium avium [5]): 125 µM (≈ 52.1 µg/mL)
MIC (Mycobacterium kansasii [6]): 62.5 µM (≈ 26.1 µg/mL)
MIC (Mycobacterium kansasii [7]): 125 µM (≈ 52.1 µg/mL)
MIC (Mycobacterium kansasii [8]): 250 µM (≈ 104 µg/mL)
MIC (Mycobacterium kansasii [9]): 125 µM (≈ 52.1 µg/mL)
MIC (Mycobacterium kansasii [10]): 125 µM (≈ 52.1 µg/mL)
MIC (Mycobacterium kansasii [11]): 250 µM (≈ 104 µg/mL)
MIC (Staphylococcus aureus [12]): 250 µM (≈ 104 µg/mL)
MIC (Staphylococcus aureus [13]): 500 µM (≈ 208 µg/mL)
MIC (Staphylococcus aureus [14]): 125 µM (≈ 52.1 µg/mL)
MIC (Staphylococcus aureus [15]): 250 µM (≈ 104 µg/mL)
MIC [16]: > 500 µM
MIC [17]: > 500 µM
MIC (Escherichia coli): 500 µM (≈ 208 µg/mL)
MIC (Candida albicans): > 125 µM
MIC (Candida tropicalis): > 125 µM
MIC (Nakaseomyces glabratus): > 125 µM
MIC (Pichia kudriavzevii): > 125 µM

NNC(=O)c1ccncc1 [ISONIAZID]
MIC [2]: 0.5 µM (≈ 0.0686 µg/mL)
MIC [3]: 1 µM (≈ 0.137 µg/mL)
MIC (Mycobacterium avium [4]): > 250 µM
MIC (Mycobacterium avium [5]): > 250 µM
MIC (Mycobacterium kansasii [6]): > 250 µM
MIC (Mycobacterium kansasii [7]): > 250 µM
MIC (Mycobacterium kansasii [8]): > 250 µM
MIC (Mycobacterium kansasii [9]): 4 µM (≈ 0.549 µg/mL)
MIC (Mycobacterium kansasii [10]): 4 µM (≈ 0.549 µg/mL)
MIC (Mycobacterium kansasii [11]): 8 µM (≈ 1.1 µg/mL)

Cc1cc(C)nc(NS(=O)(=O)c2ccc(N)cc2)n1 [SULFAMETHAZINE]
MIC [2]: 62.5 µM (≈ 17.4 µg/mL)
MIC [3]: 125 µM (≈ 34.8 µg/mL)
MIC (Mycobacterium avium [4]): 32 µM (≈ 8.91 µg/mL)
MIC (Mycobacterium avium [5]): 62.5 µM (≈ 17.4 µg/mL)
MIC (Mycobacterium kansasii [6]): 16 µM (≈ 4.45 µg/mL)
MIC (Mycobacterium kansasii [7]): 32 µM (≈ 8.91 µg/mL)
MIC (Mycobacterium kansasii [8]): 125 µM (≈ 34.8 µg/mL)
MIC (Mycobacterium kansasii [9]): 16 µM (≈ 4.45 µg/mL)
MIC (Mycobacterium kansasii [10]): 16 µM (≈ 4.45 µg/mL)
MIC (Mycobacterium kansasii [11]): 32 µM (≈ 8.91 µg/mL)
MIC (Staphylococcus aureus [12]): 500 µM (≈ 139 µg/mL)
MIC (Staphylococcus aureus [13]): > 500 µM
MIC (Staphylococcus aureus [14]): 500 µM (≈ 139 µg/mL)
MIC (Staphylococcus aureus [15]): > 500 µM
MIC [16]: > 500 µM
MIC [17]: > 500 µM

O=C(Nc1ccc(S(=O)(=O)Nc2nccs2)cc1)c1cc(Cl)ccc1O
MIC (Trichosporon asahii): > 125 µM
MIC (Aspergillus fumigatus): > 125 µM
MIC (Lichtheimia corymbifera): > 125 µM
MIC [1]: > 125 µM
MIC [2]: 250 µM (≈ 102 µg/mL)
MIC [3]: 250 µM (≈ 102 µg/mL)
MIC (Mycobacterium avium [4]): 250 µM (≈ 102 µg/mL)
MIC (Mycobacterium avium [5]): 250 µM (≈ 102 µg/mL)
MIC (Mycobacterium kansasii [6]): 8 µM (≈ 3.28 µg/mL)
MIC (Mycobacterium kansasii [7]): 16 µM (≈ 6.56 µg/mL)
MIC (Mycobacterium kansasii [8]): 16 µM (≈ 6.56 µg/mL)
MIC (Mycobacterium kansasii [9]): 8 µM (≈ 3.28 µg/mL)
MIC (Mycobacterium kansasii [10]): 8 µM (≈ 3.28 µg/mL)
MIC (Mycobacterium kansasii [11]): 8 µM (≈ 3.28 µg/mL)
MIC (Staphylococcus aureus [12]): > 125 µM
MIC (Staphylococcus aureus [13]): > 125 µM
MIC (Staphylococcus aureus [14]): > 125 µM
MIC (Staphylococcus aureus [15]): > 125 µM
MIC [16]: > 125 µM
MIC [17]: > 125 µM
MIC (Candida albicans): > 125 µM
MIC (Candida tropicalis): > 125 µM
MIC (Nakaseomyces glabratus): > 125 µM
MIC (Pichia kudriavzevii): > 125 µM

O=S(=O)(Nc1ncccn1)c1ccc(/N=C/c2cc(Cl)ccc2O)cc1
MIC (Trichosporon asahii): 62.5 µM (≈ 24.3 µg/mL)
MIC [2]: 125 µM (≈ 48.6 µg/mL)
MIC [3]: 250 µM (≈ 97.2 µg/mL)
MIC (Mycobacterium avium [4]): 125 µM (≈ 48.6 µg/mL)
MIC (Mycobacterium avium [5]): 125 µM (≈ 48.6 µg/mL)
MIC (Mycobacterium kansasii [6]): 8 µM (≈ 3.11 µg/mL)
MIC (Mycobacterium kansasii [7]): 16 µM (≈ 6.22 µg/mL)
MIC (Mycobacterium kansasii [8]): 32 µM (≈ 12.4 µg/mL)
MIC (Mycobacterium kansasii [9]): 16 µM (≈ 6.22 µg/mL)
MIC (Mycobacterium kansasii [10]): 32 µM (≈ 12.4 µg/mL)
MIC (Mycobacterium kansasii [11]): 32 µM (≈ 12.4 µg/mL)
MIC (Staphylococcus aureus [12]): 250 µM (≈ 97.2 µg/mL)
MIC (Staphylococcus aureus [13]): 250 µM (≈ 97.2 µg/mL)
MIC (Staphylococcus aureus [14]): 125 µM (≈ 48.6 µg/mL)
MIC (Staphylococcus aureus [15]): 125 µM (≈ 48.6 µg/mL)
MIC [16]: > 500 µM
MIC [17]: > 500 µM
MIC (Escherichia coli): 62.5 µM (≈ 24.3 µg/mL)
MIC (Klebsiella pneumoniae [18]): 500 µM (≈ 194 µg/mL)
MIC (Klebsiella pneumoniae [19]): 500 µM (≈ 194 µg/mL)
MIC (Pseudomonas aeruginosa): ≥ 500 µM
MIC (Nakaseomyces glabratus): 125 µM (≈ 48.6 µg/mL)

Nc1ccc(S(=O)(=O)Nc2ncccn2)cc1 [SULFADIAZINE]
MIC [2]: 32 µM (≈ 8.01 µg/mL)
MIC [3]: 62.5 µM (≈ 15.6 µg/mL)
MIC (Mycobacterium avium [4]): 62.5 µM (≈ 15.6 µg/mL)
MIC (Mycobacterium avium [5]): 62.5 µM (≈ 15.6 µg/mL)
MIC (Mycobacterium kansasii [6]): 16 µM (≈ 4 µg/mL)
MIC (Mycobacterium kansasii [7]): 16 µM (≈ 4 µg/mL)
MIC (Mycobacterium kansasii [8]): 32 µM (≈ 8.01 µg/mL)
MIC (Mycobacterium kansasii [9]): 8 µM (≈ 2 µg/mL)
MIC (Mycobacterium kansasii [10]): 8 µM (≈ 2 µg/mL)
MIC (Mycobacterium kansasii [11]): 8 µM (≈ 2 µg/mL)
MIC (Staphylococcus aureus [12]): 500 µM (≈ 125 µg/mL)
MIC (Staphylococcus aureus [13]): > 500 µM
MIC (Staphylococcus aureus [14]): 500 µM (≈ 125 µg/mL)
MIC (Staphylococcus aureus [15]): > 500 µM
MIC [16]: > 500 µM
MIC [17]: > 500 µM
